Measured values published in publication PMC3779694 (Hepatology (Baltimore, Md.), 2011).

Columns and labels:
[1] = tested on: adults with NASH; experiment: Serum ALT, phase 2 placebo-controlled trial of GS-9450 for 4 weeks; type: in vivo, human; conditions: for ALT, %Change at Week 4 / ALT, Change at Week 2 / ALT, Change at Week 4: mean (SD); for Observed change from baseline to week 4 in ALT, Difference T − R / Percent change from baseline to week 4 in ALT, Difference T − R / Observed change from baseline to week 4 in ALT, Least Squares Means GS-9450 (T) / Percent change from baseline to week 4 in ALT, Least Squares Means GS-9450 (T): ANCOVA model
[2] = tested on: patients with chronic hepatitis C virus (HCV) infection; conditions: short-term treatment; cited from earlier work
[3] = Steady-state plasma pharmacokinetics of GS-9450; type: in vivo, human
Method in brief: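 Plasma was assayed with a validated bioanalytical method. Steady-state Cmax, Tmax, T1/2 and AUCtau came from weeks 2–4 profiles by noncompartmental analysis. Trough samples were taken at weeks 1–4 and follow-up week 1. Dose proportionality of AUCtau and Cmax was tested by a power model across all fasted doses.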

[4] = tested on: adults with NASH; experiment: Adverse events, phase 2 trial; type: in vivo, human; conditions: for Abdominal pain / Abdominal pain upper / Arthralgia / Asthenia / Back pain / Constipation / Diarrhea / Dizziness / Dry mouth / Dyspepsia / Fatigue / Gastroesophageal reflux disease / Headache / Nasopharyngitis / Nausea / No. of subjects with at least one AE / Pain in extremity / Somnolence / Total no. of events (AEs): during treatment

CC(C)[C@@]1(C(=O)N[C@H]2CC(=O)O[C@]2(O)CF)CC(c2nccc3ccccc23)=NO1 [GS-9450]
ALT, %Change at Week 4 ([1]; 1 mg once daily): −8 (41) %
ALT, Change at Week 2 ([1]; 1 mg once daily): −17 (31) U/L
ALT, Change at Week 4 ([1]; 1 mg once daily): −14 (40) U/L
Observed change from baseline to week 4 in ALT, Difference T − R ([1]; 1 mg vs. pooled placebo): −11 U/L
Percent change from baseline to week 4 in ALT, Difference T − R ([1]; 1 mg vs. pooled placebo): −6%
Observed change from baseline to week 4 in ALT, Least Squares Means GS-9450 (T) ([1]; 1 mg): −15 U/L
Percent change from baseline to week 4 in ALT, Least Squares Means GS-9450 (T) ([1]; 1 mg): −8%
ALT, %Change at Week 4 ([1]; 5 mg once daily): −28 (21) %
ALT, Change at Week 2 ([1]; 5 mg once daily): −35 (18) U/L
ALT, Change at Week 4 ([1]; 5 mg once daily): −30 (26) U/L
Observed change from baseline to week 4 in ALT, Difference T − R ([1]; 5 mg vs. pooled placebo): −25 U/L
Percent change from baseline to week 4 in ALT, Difference T − R ([1]; 5 mg vs. pooled placebo): −26%
Observed change from baseline to week 4 in ALT, Least Squares Means GS-9450 (T) ([1]; 5 mg): −29 U/L
Percent change from baseline to week 4 in ALT, Least Squares Means GS-9450 (T) ([1]; 5 mg): −28%
ALT, %Change at Week 4 ([1]; 10 mg once daily): −30 (20) %
ALT, Change at Week 2 ([1]; 10 mg once daily): −37 (23) U/L
ALT, Change at Week 4 ([1]; 10 mg once daily): −30 (26) U/L
Observed change from baseline to week 4 in ALT, Difference T − R ([1]; 10 mg vs. pooled placebo): −28 U/L
Percent change from baseline to week 4 in ALT, Difference T − R ([1]; 10 mg vs. pooled placebo): −28%
Observed change from baseline to week 4 in ALT, Least Squares Means GS-9450 (T) ([1]; 10 mg): −32 U/L
Percent change from baseline to week 4 in ALT, Least Squares Means GS-9450 (T) ([1]; 10 mg): −31%
mean (SD) ALT decrease from baseline to week 4 ([1]; 40 mg): 47 (43) U/L
ALT, %Change at Week 4 ([1]; 40 mg once daily): −43 (19) %
ALT, Change at Week 2 ([1]; 40 mg once daily): −46 (46) U/L
ALT, Change at Week 4 ([1]; 40 mg once daily): −47 (43) U/L
Observed change from baseline to week 4 in ALT, Difference T − R ([1]; 40 mg vs. pooled placebo): −39 U/L
Percent change from baseline to week 4 in ALT, Difference T − R ([1]; 40 mg vs. pooled placebo): −40%
mean ALT change from baseline at follow-up week 2 ([1]; 40 mg, off treatment): 16 IU/L
mean ALT change from baseline at follow-up week 3 ([1]; 40 mg, off treatment): 13 IU/L
mean ALT change from baseline at follow-up week 4 ([1]; 40 mg, off treatment): 12 IU/L
proportion of subjects with normal ALT at week 4 ([1]; 40 mg, 0% at baseline, normal 43 U/L males, 34 U/L females): 35%
mean absolute ALT value at week 4 ([1]; 40 mg, 106 U/L at baseline): 62 U/L
Observed change from baseline to week 4 in ALT, Least Squares Means GS-9450 (T) ([1]; 40 mg): −43 U/L
Percent change from baseline to week 4 in ALT, Least Squares Means GS-9450 (T) ([1]; 40 mg): −42%
nonresponders at week 4 (decrease in ALT of <10% relative to baseline) ([1]; 40 mg, two subjects): 8%
time after stopping study medication until ALT reduction was offset ([1]; off-treatment follow-up): ≤ 1 week
ALT mean (SD) changes from baseline at week 4 ([1]; range across the GS-9450 groups (1-40 mg)): −14 (40) to −47 (43) U/L
effect on ALT levels [2]: reductions in alanine aminotransferase (ALT) levels
time by which steady state had been reached ([3]; daily dosing, all dose groups): 2–4 weeks
median Tmax ([3]; fasting conditions, steady state, plasma): 2 to 3 h
Cmax dose proportionality ([3]; from 1 to 40 mg): dose-proportional
frequency of treatment-emergent AEs during the 4-week on-treatment period ([4]; 1 mg): 77%
Abdominal pain ([4]; 1 mg (n = 26)): 1 (4) n (%)
Abdominal pain upper ([4]; 1 mg (n = 26)): 1 (4) n (%)
Arthralgia ([4]; 1 mg (n = 26)): 1 (4) n (%)
Asthenia ([4]; 1 mg (n = 26)): 1 (4) n (%)
Back pain ([4]; 1 mg (n = 26)): 1 (4) n (%)
Constipation ([4]; 1 mg (n = 26)): 2 (8) n (%)
Diarrhea ([4]; 1 mg (n = 26)): 2 (8) n (%)
Dizziness ([4]; 1 mg (n = 26)): 2 (8) n (%)
Dry mouth ([4]; 1 mg (n = 26)): 1 (4) n (%)
Dyspepsia ([4]; 1 mg (n = 26)): 2 (8) n (%)
Fatigue ([4]; 1 mg (n = 26)): 6 (23) n (%)
Gastroesophageal reflux disease ([4]; 1 mg (n = 26)): 0 n (%)
Headache ([4]; 1 mg (n = 26)): 4 (15) n (%)
Nasopharyngitis ([4]; 1 mg (n = 26)): 2 (8) n (%)
Nausea ([4]; 1 mg (n = 26)): 3 (12) n (%)
No. of subjects with at least one AE ([4]; 1 mg (n = 26)): 20 (77) n (%)
Pain in extremity ([4]; 1 mg (n = 26)): 1 (4) n (%)
Somnolence ([4]; 1 mg (n = 26)): 1 (4) n (%)
Total no. of events (AEs) ([4]; 1 mg (n = 26)): 62
frequency of treatment-emergent AEs during the 4-week on-treatment period ([4]; 5 mg): 85%
Abdominal pain ([4]; 5 mg (n = 26)): 2 (8) n (%)
Abdominal pain upper ([4]; 5 mg (n = 26)): 1 (4) n (%)
Arthralgia ([4]; 5 mg (n = 26)): 3 (12) n (%)
Asthenia ([4]; 5 mg (n = 26)): 1 (4) n (%)
Back pain ([4]; 5 mg (n = 26)): 2 (8) n (%)
Constipation ([4]; 5 mg (n = 26)): 0 n (%)
Diarrhea ([4]; 5 mg (n = 26)): 6 (23) n (%)
Dizziness ([4]; 5 mg (n = 26)): 0 n (%)
Dry mouth ([4]; 5 mg (n = 26)): 0 n (%)
Dyspepsia ([4]; 5 mg (n = 26)): 2 (8) n (%)
Fatigue ([4]; 5 mg (n = 26)): 5 (19) n (%)
Gastroesophageal reflux disease ([4]; 5 mg (n = 26)): 0 n (%)
Headache ([4]; 5 mg (n = 26)): 7 (27) n (%)
Nasopharyngitis ([4]; 5 mg (n = 26)): 0 n (%)
Nausea ([4]; 5 mg (n = 26)): 1 (4) n (%)
No. of subjects with at least one AE ([4]; 5 mg (n = 26)): 22 (85) n (%)
Pain in extremity ([4]; 5 mg (n = 26)): 0 n (%)
Somnolence ([4]; 5 mg (n = 26)): 2 (8) n (%)
Total no. of events (AEs) ([4]; 5 mg (n = 26)): 64
